# Measured values reported in ChEMBL document CHEMBL1125735, “trans-hexahydroindolo[4,3-ab]phenanthridines ("benzergolines"), the first structural class of potent and selective dopamine D1 receptor agonists lacking a catechol group” (1991).
# Key:
# [1] = species: Bos taurus; experiment: Percent of maximal effect of 125 uM Dopamine in the adenylate cyclase assay.; type: functional
# Procedure, shortened: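 Dopamine-sensitive adenylate cyclase assay run on bovine retina tissue.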
# [2] = biological target: D(2) dopamine receptor (Rattus norvegicus) (UniProt P61169); experiment: Compound was evaluated for its potency to inhibit electrically evoked acetylcholine (ACh) release as a model for Dopamine D2 receptor activation.; type: functional
# Procedure, shortened: (§1)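 Electrically evoked acetylcholine release measured in rat striatal slices.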
# [3] = biological target: D(2) dopamine receptor (Rattus norvegicus) (UniProt P61169); conditions: 1 uM
# [4] = test system: Dopamine D1 receptor (Bos taurus); experiment: Compound was evaluated for its potency to Dopamine D1 stimulating effect in the adenylate cyclase assay.
# [5] = biological target: D(2) dopamine receptor (Rattus norvegicus) (UniProt P61169); experiment: Percent of maximal inhibition by change of S2/S1 versus control at 1 uM for the cetylcholine (ACh) release as a model for Dopamine D2 receptor activation.; type: functional; design: scale not given: the % may be the effect or the level left; procedure, shortened: as §1
# [6] = biological target: D(2) dopamine receptor (Rattus norvegicus) (UniProt P61169); experiment: Percent of maximal inhibition by change of S2/S1 versus control at 1 uM for the acetylcholine (ACh) release as a model for Dopamine D2 receptor activation.; type: functional; design: scale not given: the % may be the effect or the level left; procedure, shortened: as §1
# Sequence of D(2) dopamine receptor (Rattus norvegicus) (P61169 whole entry): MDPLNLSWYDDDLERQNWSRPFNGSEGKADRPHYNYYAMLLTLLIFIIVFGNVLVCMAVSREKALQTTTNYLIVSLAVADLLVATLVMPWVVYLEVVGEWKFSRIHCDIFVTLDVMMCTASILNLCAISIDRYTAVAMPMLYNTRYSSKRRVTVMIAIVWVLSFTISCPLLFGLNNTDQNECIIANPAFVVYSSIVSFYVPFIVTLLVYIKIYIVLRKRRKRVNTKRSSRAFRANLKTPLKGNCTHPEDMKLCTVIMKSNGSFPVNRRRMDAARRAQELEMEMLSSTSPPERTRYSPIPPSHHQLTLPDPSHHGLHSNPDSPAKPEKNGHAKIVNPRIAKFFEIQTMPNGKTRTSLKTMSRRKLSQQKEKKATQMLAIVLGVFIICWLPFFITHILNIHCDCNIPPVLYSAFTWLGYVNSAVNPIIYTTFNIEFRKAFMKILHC
SMILES,Relative activity [1],pD2 [2],Control [3],pD2 [4],Control [5],Control [6]
CN1CCc2cccc3c2[C@H]1Cc1ccc(O)c(O)c1-3 [APOMORPHINE],38%,7.5,85%,6.2,,
Oc1ccc([C@@H]2CNCc3ccccc32)cc1O,86%,,,6,0%,
c1ccc2c(c1)CN[C@@H]1Cc3c[nH]c4cccc(c34)[C@H]21,82%,,,6.3,,0%
CCN1Cc2ccccc2[C@H]2c3cccc4[nH]cc(c34)C[C@H]21,72%,,,6,,0%
CN1Cc2ccccc2[C@H]2c3cccc4c3C(CN4)C[C@H]21 (stereo not given in full),0%,,,,0%,
CCCN1Cc2ccccc2[C@H]2c3cccc4[nH]cc(c34)C[C@H]21,55%,,,5.7,,0%
CN1CCC[C@H]2c3cccc4[nH]cc(c34)C[C@H]21,24%,7.5,,5.2,30%,
CN1Cc2ccccc2[C@H]2c3cccc4[nH]cc(c34)C[C@H]21,57%,,,6.1,,0%
CCCCN1Cc2ccccc2[C@H]2c3cccc4[nH]cc(c34)C[C@H]21,0%,,,,0%,
Oc1cc2c(cc1O)C(c1ccccc1)CNCC2 (stereo not given) [SKF-38393],58%,,,6.6,0%,
